Test results taken from ChEMBL document CHEMBL1124687, “Analogues of atriopeptin(103-125)amide having high binding selectivity” (J Med Chem, 1989).
pKi: −log10 of the molar value. Positions of bridges follow the written chain, without caps; N, C: chain ends. Non-standard residues stand in square brackets, D forms with d. Residues, ends and D or L forms follow the SMILES beside them. ξ: configuration not given here. Nva = CCC[C@H](N)C(=O)O; ξA = CC(N)C(=O)O

Columns and labels:
[1] = molecular target: Atrial natriuretic peptide receptor (Homo sapiens) (UniProt P20594+P16066+P17342); assay: Selectivity factor, ratio of NVR and VR relative binding potency; assay type: protein assay; settings: Oryctolagus cuniculus
Oryctolagus cuniculus = organism: Oryctolagus cuniculus; assay: Binding affinity for vasorelaxant receptor by competitive displacement of [125I]-AP(103-126) from rabbit lung membranes; assay type: tissue-based; settings: Membrane
[2] = molecular target: T1, Atrial natriuretic peptide receptor 3 (Homo sapiens) (UniProt P17342); assay: Binding affinity for non-vasorelaxant receptor by competitive displacement of [125I]-AP(103-126) from rabbit lung membranes; assay type: tissue-based; settings: Oryctolagus cuniculus, Membrane, target entry is the homologue from another species
T1 sequence (whole entry): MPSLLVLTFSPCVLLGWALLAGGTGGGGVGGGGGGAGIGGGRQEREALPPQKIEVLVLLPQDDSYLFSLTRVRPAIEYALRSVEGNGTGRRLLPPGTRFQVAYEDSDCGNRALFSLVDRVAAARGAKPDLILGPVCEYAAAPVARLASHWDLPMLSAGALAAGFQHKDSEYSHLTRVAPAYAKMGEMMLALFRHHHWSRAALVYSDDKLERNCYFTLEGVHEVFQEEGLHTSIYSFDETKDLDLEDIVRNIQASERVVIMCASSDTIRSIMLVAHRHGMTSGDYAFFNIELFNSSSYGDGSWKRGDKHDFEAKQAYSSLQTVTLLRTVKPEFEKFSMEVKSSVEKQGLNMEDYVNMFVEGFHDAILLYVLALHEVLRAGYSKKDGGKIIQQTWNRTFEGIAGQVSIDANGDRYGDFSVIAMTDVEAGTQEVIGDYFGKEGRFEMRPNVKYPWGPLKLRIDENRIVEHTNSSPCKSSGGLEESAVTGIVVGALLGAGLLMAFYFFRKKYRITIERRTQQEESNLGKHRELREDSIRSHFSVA

[3] = Apparent binding constant for vasorelaxant subclass of receptors; parameters: species or system Oryctolagus cuniculus
Method in brief: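 Competitive binding assay on rabbit lung membranes, using atrial peptide analogues.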

SMILES	Ratio [1]	Relative potency (Oryctolagus cuniculus)	Relative potency [2]	pKi [3]
CC[C@H](C)[C@@H]1NC(=O)[C@H](CCCN=C(N)N)NC(=O)[C@H](CC(=O)O)NC(=O)[C@H]([C@@H](C)CC)NC(=O)[C@H](CCCN=C(N)N)NC(=O)CNC(=O)CNC(=O)[C@H](Cc2ccccc2)NC(=O)C(C)NC(=O)[C@@H](NC(=O)[C@@H](N)CO)CSSC[C@@H](C(=O)N[C@@H](CO)C(=O)N[C@@H](Cc2ccccc2)C(=O)N[C@@H](CCCN=C(N)N)C(N)=O)NC(=O)C(C)NC(=O)CNC(=O)[C@H](CC(C)C)NC(=O)CNC(=O)[C@H](CO)NC(=O)[C@H](CCC(N)=O)NC(=O)[C@H](C)NC(=O)CNC1=O (some centres undefined) (H-SC[ξA]FGGRIDRIGAQSGLG[ξA]CSFR-NH2; disulfide 2-20)	464	0.0028	1.3	
CC[C@H](C)[C@@H]1NC(=O)[C@H](CCCN=C(N)N)NC(=O)[C@H](CC(=O)O)NC(=O)[C@H]([C@@H](C)CC)NC(=O)[C@H](CCCN=C(N)N)NC(=O)CNC(=O)CNC(=O)[C@H](Cc2ccccc2)NC(=O)[C@@H](NC(=O)[C@H](CO)NC(=O)[C@@H](N)CO)CSSC[C@@H](C(=O)N[C@@H](CSC)C(=O)N[C@@H](CC(N)=O)C(=O)N[C@@H](CO)C(=O)N[C@@H](Cc2ccccc2)C(=O)N[C@@H](CCCN=C(N)N)C(N)=O)NC(=O)[C@H](CC(C)C)NC(=O)CNC(=O)[C@H](CO)NC(=O)[C@H](CCC(N)=O)NC(=O)[C@H](C)NC(=O)CNC1=O (H-SSCFGGRIDRIGAQSGLCC(Me)NSFR-NH2; disulfide 3-18)	32	0.041	1.3	
CC[C@H](C)[C@@H]1NC(=O)[C@H](CCCN=C(N)N)NC(=O)[C@H](CC(=O)O)NC(=O)[C@H]([C@@H](C)CC)NC(=O)[C@H](CCCN=C(N)N)NC(=O)CNC(=O)CNC(=O)[C@H](Cc2ccccc2)NC(=O)[C@@H](NC(=O)[C@H](CO)NC(=O)[C@@H](N)CO)CSSC[C@@H](C(=O)N[C@@H](CO)C(=O)N[C@@H](CC(N)=O)C(=O)N[C@@H](CO)C(=O)N[C@@H](Cc2ccccc2)C(=O)N[C@@H](CCCN=C(N)N)C(N)=O)NC(=O)[C@H](CC(C)C)NC(=O)CNC(=O)[C@H](CO)NC(=O)[C@H](CCC(N)=O)NC(=O)[C@H](C)NC(=O)CNC1=O (H-SSCFGGRIDRIGAQSGLCSNSFR-NH2; disulfide 3-18)	23	0.056	1.3	
CCC[C@H](NC(=O)[C@@H]1CSSC[C@H](NC(=O)[C@H](CO)NC(=O)[C@@H](N)CO)C(=O)N[C@@H](Cc2ccccc2)C(=O)NCC(=O)NCC(=O)N[C@@H](CCCN=C(N)N)C(=O)N[C@@H]([C@@H](C)CC)C(=O)N[C@@H](CC(=O)O)C(=O)N[C@@H](CCCN=C(N)N)C(=O)N[C@@H]([C@@H](C)CC)C(=O)NCC(=O)N[C@@H](C)C(=O)N[C@@H](CCC(N)=O)C(=O)N[C@@H](CO)C(=O)NCC(=O)N[C@@H](CC(C)C)C(=O)N1)C(=O)N[C@@H](CC(N)=O)C(=O)N[C@@H](CO)C(=O)N[C@@H](Cc1ccccc1)C(=O)N[C@@H](CCCN=C(N)N)C(N)=O (H-SSCFGGRIDRIGAQSGLC[Nva]NSFR-NH2; disulfide 3-18)	13	0.047	0.63	
CC[C@H](C)[C@@H]1NC(=O)[C@H](CCCN=C(N)N)NC(=O)[C@H](CC(=O)O)NC(=O)[C@H]([C@@H](C)CC)NC(=O)[C@H](CCCN=C(N)N)NC(=O)CNC(=O)CNC(=O)[C@H](Cc2ccccc2)NC(=O)[C@@H](NC(=O)[C@H](CO)NC(=O)[C@@H](N)CO)CSSC[C@@H](C(=O)NC(C)C(=O)N[C@@H](CC(N)=O)C(=O)N[C@@H](CO)C(=O)N[C@@H](Cc2ccccc2)C(=O)N[C@@H](CCCN=C(N)N)C(N)=O)NC(=O)[C@H](CC(C)C)NC(=O)CNC(=O)[C@H](CO)NC(=O)[C@H](CCC(N)=O)NC(=O)[C@H](C)NC(=O)CNC1=O (some centres undefined) (H-SSCFGGRIDRIGAQSGLC[ξA]NSFR-NH2; disulfide 3-18)	6	0.16	0.94	

Other lines, results leading:

Ratio [1]	Relative potency (Oryctolagus cuniculus)	Relative potency [2]	pKi [3]	SMILES
485	0.0013	0.63		CC[C@H](C)[C@@H]1NC(=O)[C@H](CCCN=C(N)N)NC(=O)[C@H](CC(=O)O)NC(=O)[C@H]([C@@H](C)CC)NC(=O)[C@H](CCCN=C(N)N)NC(=O)[C@@H](NC(=O)CNC(=O)[C@H](Cc2ccccc2)NC(=O)[C@H](C)NC(=O)[C@H](CO)NC(=O)[C@@H](N)CO)CSSC[C@@H](C(=O)NCC(=O)N[C@@H](CC(C)C)C(=O)NCC(=O)N[C@@H](C)C(=O)N[C@@H](CC(N)=O)C(=O)N[C@@H](CO)C(=O)N[C@@H](Cc2ccccc2)C(=O)N[C@@H](CCCN=C(N)N)C(N)=O)NC(=O)[C@H](CCC(N)=O)NC(=O)[C@H](C)NC(=O)CNC1=O (H-SSAFGCRIDRIGAQCGLGANSFR-NH2; disulfide 6-15)
369	0.0016	0.59		CC[C@H](C)[C@@H]1NC(=O)[C@H](CCCN=C(N)N)NC(=O)[C@H](CC(=O)O)NC(=O)[C@H]([C@@H](C)CC)NC(=O)[C@H](CCCN=C(N)N)NC(=O)[C@@H](NC(=O)CNC(=O)[C@H](Cc2ccccc2)NC(=O)[C@H](CSC)NC(=O)[C@H](CO)NC(=O)[C@@H](N)CO)CSSC[C@@H](C(=O)NCC(=O)N[C@@H](CC(C)C)C(=O)NCC(=O)N[C@@H](CSC)C(=O)N[C@@H](CC(N)=O)C(=O)N[C@@H](CO)C(=O)N[C@@H](Cc2ccccc2)C(=O)N[C@@H](CCCN=C(N)N)C(N)=O)NC(=O)[C@H](CCC(N)=O)NC(=O)[C@H](C)NC(=O)CNC1=O (H-SSC(Me)FGCRIDRIGAQCGLGC(Me)NSFR-NH2; disulfide 6-15)
118	0.011	1.3	8.13	CC[C@H](C)[C@@H]1NC(=O)[C@H](CCCN=C(N)N)NC(=O)[C@H](CC(=O)O)NC(=O)[C@H]([C@@H](C)CC)NC(=O)[C@H](CCCN=C(N)N)NC(=O)[C@@H](NC(=O)CNC(=O)[C@H](Cc2ccccc2)NC(=O)CNC(=O)[C@H](CO)NC(=O)[C@@H](N)CO)CSSC[C@@H](C(=O)NCC(=O)N[C@@H](CC(C)C)C(=O)NCC(=O)NCC(=O)N[C@@H](CC(N)=O)C(=O)N[C@@H](CO)C(=O)N[C@@H](Cc2ccccc2)C(=O)N[C@@H](CCCN=C(N)N)C(N)=O)NC(=O)[C@H](CCC(N)=O)NC(=O)[C@H](C)NC(=O)CNC1=O (H-SSGFGCRIDRIGAQCGLGGNSFR-NH2; disulfide 6-15)
1120	0.00072	0.81		CC[C@H](C)[C@@H]1NC(=O)[C@H](CCCN=C(N)N)NC(=O)[C@H](CC(=O)O)NC(=O)[C@H]([C@@H](C)CC)NC(=O)[C@H](CCCN=C(N)N)NC(=O)[C@@H](NC(=O)CNC(=O)[C@H](Cc2ccccc2)NC(=O)CNC(=O)[C@H](CO)NC(=O)[C@@H](N)CO)CSSC[C@@H](C(=O)N[C@@H](CC(C)C)C(=O)NCC(=O)NCC(=O)N[C@@H](CC(N)=O)C(=O)N[C@@H](CO)C(=O)N[C@@H](Cc2ccccc2)C(=O)N[C@@H](CCCN=C(N)N)C(N)=O)NC(=O)[C@H](CO)NC(=O)[C@H](CCC(N)=O)NC(=O)[C@H](C)NC(=O)CNC1=O (H-SSGFGCRIDRIGAQSCLGGNSFR-NH2; disulfide 6-16)
293	0.0015	0.44		CC[C@H](C)[C@@H]1NC(=O)[C@H](CCCN=C(N)N)NC(=O)[C@H](CC(=O)O)NC(=O)[C@H]([C@@H](C)CC)NC(=O)[C@H](CCCN=C(N)N)NC(=O)[C@@H](NC(=O)CNC(=O)[C@H](Cc2ccccc2)NC(=O)[C@H](CO)NC(=O)[C@H](CO)NC(=O)[C@@H](N)CO)CSSC[C@@H](C(=O)NCC(=O)N[C@@H](CC(C)C)C(=O)NCC(=O)N[C@@H](CO)C(=O)N[C@@H](CC(N)=O)C(=O)N[C@@H](CO)C(=O)N[C@@H](Cc2ccccc2)C(=O)N[C@@H](CCCN=C(N)N)C(N)=O)NC(=O)[C@H](CCC(N)=O)NC(=O)[C@H](C)NC(=O)CNC1=O (H-SSSFGCRIDRIGAQCGLGSNSFR-NH2; disulfide 6-15)
286	0.00091	0.26		CCC[C@H](NC(=O)CNC(=O)[C@H](CC(C)C)NC(=O)CNC(=O)[C@@H]1CSSC[C@H](NC(=O)CNC(=O)[C@H](Cc2ccccc2)NC(=O)[C@H](CCC)NC(=O)[C@H](CO)NC(=O)[C@@H](N)CO)C(=O)N[C@@H](CCCN=C(N)N)C(=O)N[C@@H]([C@@H](C)CC)C(=O)N[C@@H](CC(=O)O)C(=O)N[C@@H](CCCN=C(N)N)C(=O)N[C@@H]([C@@H](C)CC)C(=O)NCC(=O)N[C@@H](C)C(=O)N[C@@H](CCC(N)=O)C(=O)N1)C(=O)N[C@@H](CC(N)=O)C(=O)N[C@@H](CO)C(=O)N[C@@H](Cc1ccccc1)C(=O)N[C@@H](CCCN=C(N)N)C(N)=O (H-SS[Nva]FGCRIDRIGAQCGLG[Nva]NSFR-NH2; disulfide 6-15)
